Assay results taken from ChEMBL document CHEMBL1140331, “Iterative approach to the discovery of novel degarelix analogues: substitutions at positions 3, 7, and 8. Part II” (J Med Chem, 2005).
*1 amine or outer side, *2 acyl side, *3 side chain or, on linkers, in order; H or OH if unused. Where a SMILES comes first, the peptide text is derived from it. [ ]: non-standard residue; d: D form. The star is where a group is joined. Phe(4-NH(5-NH2triazol-3-yl)) = Nc1nc(Nc2ccc(C[C@H](N)C(=O)O)cc2)n[nH]1; X1 = Nc1nc(Nc2ccc(C[C@@H](N[*:1])C(=O)[*:2])cc2)n[nH]1; dPhe(4-NHCONH2) = NC(=O)Nc1ccc(C[C@@H](N)C(=O)O)cc1; Dihydroorotyl(S) = O=C1C[C@@H](C(=O)*)NC(=O)N1; dPhe(4-Cl) = N[C@H](Cc1ccc(Cl)cc1)C(=O)O; Phe(4-NH2) = Nc1ccc(C[C@H](N)C(=O)O)cc1; d2Nal = N[C@H](Cc1ccc2ccccc2c1)C(=O)O; Lys(iPr) = CC(C)NCCCC[C@H](N)C(=O)O; d3Pal = N[C@H](Cc1cccnc1)C(=O)O

Molecular target: T1, Gonadotropin-releasing hormone receptor (Homo sapiens, UniProt P30968)
T1 sequence (P30968 whole entry): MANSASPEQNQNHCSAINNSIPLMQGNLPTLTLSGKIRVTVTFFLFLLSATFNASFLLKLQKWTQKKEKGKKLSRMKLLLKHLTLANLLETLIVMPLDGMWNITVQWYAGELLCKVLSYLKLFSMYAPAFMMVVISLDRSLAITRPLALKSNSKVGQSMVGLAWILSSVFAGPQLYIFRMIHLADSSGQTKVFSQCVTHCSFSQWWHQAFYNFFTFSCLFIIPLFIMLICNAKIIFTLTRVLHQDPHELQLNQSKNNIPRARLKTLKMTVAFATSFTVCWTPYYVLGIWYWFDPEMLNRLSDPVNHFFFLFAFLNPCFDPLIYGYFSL
Assay: Antagonism of GnRH response in HEK293 cells expressing human GnRH receptor
Assay type: functional, cell-based
Summary of the method: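 HEK293 cells stably carrying cloned human GnRH receptor and luciferase reporter under LH α-subunit promoter; cultured in phenol red-free DMEM, 10% FBS, G418 0.4 mg/mL; plated 5×10^4 cells/well, overnight 37 °C. Compound (11 half-log concentrations, duplicate, 1% DMSO) preincubated 10 min, then GnRH 1 nM final, ≥5 h; luminescence read; % of control cps (blank-subtracted) gives IC50.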

SMILES	IC50	IC50 (hek293)
CC(=O)N[C@H](Cc1ccc2ccccc2c1)C(=O)N[C@H](Cc1ccc(Cl)cc1)C(=O)N[C@H](Cc1cccnc1)C(=O)N[C@@H](CO)C(=O)N[C@@H](Cc1ccc(NC(=O)[C@@H]2CC(=O)NC(=O)N2)cc1)C(=O)N[C@H](Cc1ccc(NC(N)=O)cc1)C(=O)N[C@@H](Cc1ccc(O)cc1)C(=O)N[C@@H](CCCCNC(C)C)C(=O)N1CCC[C@H]1C(=O)N[C@H](C)C(N)=O	2.85 nM	
CC(=O)N[C@H](Cc1ccc2ccccc2c1)C(=O)N[C@H](Cc1ccc(Cl)cc1)C(=O)N[C@H](Cc1cccnc1)C(=O)N[C@@H](CO)C(=O)N[C@@H](Cc1ccc(NC(=O)[C@@H]2CC(=O)NC(=O)N2)cc1)C(=O)N[C@H](Cc1ccc(NC(N)=O)cc1)C(=O)N(C)[C@@H](CC(C)C)C(=O)N[C@@H](CCCCNC(C)C)C(=O)N1CCC[C@H]1C(=O)N[C@H](C)C(N)=O	1.47 nM	
CC(=O)N[C@H](Cc1ccc2ccccc2c1)C(=O)N[C@H](Cc1ccc(Cl)cc1)C(=O)N[C@@H](Cc1cccnc1)C(=O)N[C@@H](CO)C(=O)N[C@@H](Cc1ccc(NC(=O)[C@@H]2CC(=O)NC(=O)N2)cc1)C(=O)N[C@@H](Cc1ccc(NC(N)=O)cc1)C(=O)N[C@@H](CC(C)C)C(=O)N[C@@H](CCNC(C(=O)O)C1CCCCC1)C(=O)N1CCC[C@H]1C(=O)N[C@H](C)C(N)=O (some centres not stated)		1.77 nM
CC(=O)N[C@H](Cc1ccc2ccccc2c1)C(=O)N[C@H](Cc1ccc(Cl)cc1)C(=O)N[C@H](Cc1cccnc1)C(=O)N[C@@H](CO)C(=O)N[C@@H](Cc1ccc(NC(=O)[C@@H]2CC(=O)NC(=O)N2)cc1)C(=O)N[C@H](Cc1ccc(NC(N)=O)cc1)C(=O)N[C@@H](CC(C)C)C(=O)N(C)[C@@H](CCCCNC(C)C)C(=O)N1CCC[C@H]1C(=O)N[C@H](C)C(N)=O	52.2 nM	
CC(=O)N[C@H](Cc1ccc2ccccc2c1)C(=O)N[C@H](Cc1ccc(Cl)cc1)C(=O)N[C@H](Cc1cccnc1)C(=O)N[C@@H](CO)C(=O)N[C@@H](Cc1ccc(NC(=O)[C@@H]2CC(=O)NC(=O)N2)cc1)C(=O)N[C@H](Cc1ccc(NC(N)=O)cc1)C(=O)N[C@@H](CC(N)=O)C(=O)N[C@@H](CCCCNC(C)C)C(=O)N1CCC[C@H]1C(=O)N[C@H](C)C(N)=O	9.18 nM	
CC(=O)N[C@H](Cc1ccc2ccccc2c1)C(=O)N[C@H](Cc1ccc(Cl)cc1)C(=O)N[C@H](CCNCc1ccccn1)C(=O)N[C@@H](CO)C(=O)N[C@@H](Cc1ccc(NC(=O)[C@@H]2CC(=O)NC(=O)N2)cc1)C(=O)N[C@H](Cc1ccc(NC(N)=O)cc1)C(=O)N[C@@H](CC(C)C)C(=O)N[C@@H](CCCCNC(C)C)C(=O)N1CCC[C@H]1C(=O)N[C@H](C)C(N)=O		3.79 nM
C#CC[C@H](NC(=O)[C@@H](Cc1ccc(NC(N)=O)cc1)NC(=O)[C@H](Cc1ccc(NC(=O)[C@@H]2CC(=O)NC(=O)N2)cc1)NC(=O)[C@H](CO)NC(=O)[C@@H](Cc1cccnc1)NC(=O)[C@@H](Cc1ccc(Cl)cc1)NC(=O)[C@@H](Cc1ccc2ccccc2c1)NC(C)=O)C(=O)N[C@@H](CCCCNC(C)C)C(=O)N1CCC[C@H]1C(=O)N[C@H](C)C(N)=O	2.11 nM	
CC(=O)N[C@H](Cc1ccc2ccccc2c1)C(=O)N[C@H](Cc1ccc(Cl)cc1)C(=O)N[C@H](Cc1cccnc1)C(=O)N[C@@H](CO)C(=O)N[C@@H](Cc1ccc(NC(=O)[C@@H]2CC(=O)NC(=O)N2)cc1)C(=O)N[C@H](Cc1ccc(NC(N)=O)cc1)C(=O)N[C@@H](CC(C)C)C(=O)N[C@@H](CCCNC(=O)CNC(C)C)C(=O)N1CCC[C@H]1C(=O)N[C@H](C)C(N)=O	1.38 nM	
CC(=O)N[C@H](Cc1ccc2ccccc2c1)C(=O)N[C@H](Cc1ccc(Cl)cc1)C(=O)N[C@H](Cc1cccnc1)C(=O)N[C@@H](CO)C(=O)N[C@@H](Cc1ccc(Nc2n[nH]c(N)n2)cc1)C(=O)N[C@H](Cc1ccc(Nc2n[nH]c(N)n2)cc1)C(=O)N[C@@H](CC(C)C)C(=O)N[C@@H](CCCCNC(C)C)C(=O)N1CCC[C@H]1C(=O)N[C@H](C)C(N)=O [PRAZARELIX ACETATE] (Ac-[d2Nal][dPhe(4-Cl)][d3Pal]S[Phe(4-NH(5-NH2triazol-3-yl))][X1]L[Lys(iPr)]P[dA]-NH2)	1.4 nM	
CC(=O)N[C@H](Cc1ccc2ccccc2c1)C(=O)N[C@H](Cc1ccc(Cl)cc1)C(=O)N[C@H](Cc1cccnc1)C(=O)N[C@@H](CO)C(=O)N[C@@H](Cc1ccc(NC(=O)[C@@H]2CC(=O)NC(=O)N2)cc1)C(=O)N[C@H](Cc1ccc(NC(N)=O)cc1)C(=O)N[C@@H](CC(=O)N(C)C)C(=O)N[C@@H](CCCCNC(C)C)C(=O)N1CCC[C@H]1C(=O)N[C@H](C)C(N)=O	48.9 nM	
CC(=O)N[C@H](Cc1ccc2ccccc2c1)C(=O)N[C@H](Cc1ccc(Cl)cc1)C(=O)N[C@H](CNCc1ccccn1)C(=O)N[C@@H](CO)C(=O)N[C@@H](Cc1ccc(NC(=O)[C@@H]2CC(=O)NC(=O)N2)cc1)C(=O)N[C@H](Cc1ccc(NC(N)=O)cc1)C(=O)N[C@@H](CC(C)C)C(=O)N[C@@H](CCCCNC(C)C)C(=O)N1CCC[C@H]1C(=O)N[C@H](C)C(N)=O	2.71 nM	

The next lines start with the values.

IC50	IC50 (hek293)	SMILES
178 nM		CC(=O)N[C@H](Cc1ccc2ccccc2c1)C(=O)N[C@H](Cc1ccc(Cl)cc1)C(=O)N[C@H](Cc1cccnc1)C(=O)N[C@@H](CO)C(=O)N[C@@H](Cc1ccc(NC(=O)[C@@H]2CC(=O)NC(=O)N2)cc1)C(=O)N[C@H](Cc1ccc(NC(N)=O)cc1)C(=O)N[C@@H](CS)C(=O)N[C@@H](CCCCNC(C)C)C(=O)N1CCC[C@H]1C(=O)N[C@H](C)C(N)=O
25.8 nM		CNC(=O)C[C@H](NC(=O)[C@@H](Cc1ccc(NC(N)=O)cc1)NC(=O)[C@H](Cc1ccc(NC(=O)[C@@H]2CC(=O)NC(=O)N2)cc1)NC(=O)[C@H](CO)NC(=O)[C@@H](Cc1cccnc1)NC(=O)[C@@H](Cc1ccc(Cl)cc1)NC(=O)[C@@H](Cc1ccc2ccccc2c1)NC(C)=O)C(=O)N[C@@H](CCCCNC(C)C)C(=O)N1CCC[C@H]1C(=O)N[C@H](C)C(N)=O
	2.01 nM	CC(=O)N[C@H](Cc1ccc2ccccc2c1)C(=O)N[C@H](Cc1ccc(Cl)cc1)C(=O)N[C@H](Cc1cccnc1)C(=O)N[C@@H](CO)C(=O)N[C@@H](Cc1ccc(NC(=O)[C@@H]2CC(=O)NC(=O)N2)cc1)C(=O)N[C@H](Cc1ccc(NC(N)=O)cc1)C(=O)N[C@@H](CC(C)C)C(=O)N[C@@H](CN[C@H](C(=O)O)C1CCCCC1)C(=O)N1CCC[C@H]1C(=O)N[C@H](C)C(N)=O
1.98 nM		CC(=O)N[C@H](Cc1ccc2ccccc2c1)C(=O)N[C@H](Cc1ccc(Cl)cc1)C(=O)N[C@H](Cc1cccnc1)C(=O)N[C@@H](CO)C(=O)N[C@@H](Cc1ccc(NC(=O)[C@@H]2CC(=O)NC(=O)N2)cc1)C(=O)N[C@H](Cc1ccc(NC(N)=O)cc1)C(=O)N[C@@H](CC(C)C)C(=O)N[C@@H](CNC(=O)CCNC(C)C)C(=O)N1CCC[C@H]1C(=O)N[C@H](C)C(N)=O
	1.77 nM	CC(=O)N[C@H](Cc1ccc2ccccc2c1)C(=O)N[C@H](Cc1ccc(Cl)cc1)C(=O)N[C@@H](Cc1cccnc1)C(=O)N[C@@H](CO)C(=O)N[C@@H](Cc1ccc(NC(=O)[C@@H]2CC(=O)NC(=O)N2)cc1)C(=O)N[C@@H](Cc1ccc(NC(N)=O)cc1)C(=O)N[C@@H](CC(C)C)C(=O)N[C@@H](CCCNC(=O)[C@H]1CC(=O)NC(=O)N1)C(=O)N1CCC[C@H]1C(=O)N[C@H](C)C(N)=O
	5.31 nM	CC(=O)N[C@H](Cc1ccc2ccccc2c1)C(=O)N[C@H](Cc1ccc(Cl)cc1)C(=O)N[C@H](CN(Cc1ccccn1)Cc1ccccn1)C(=O)N[C@@H](CO)C(=O)N[C@@H](Cc1ccc(NC(=O)[C@@H]2CC(=O)NC(=O)N2)cc1)C(=O)N[C@H](Cc1ccc(NC(N)=O)cc1)C(=O)N[C@@H](CC(C)C)C(=O)N[C@@H](CCCCNC(C)C)C(=O)N1CCC[C@H]1C(=O)N[C@H](C)C(N)=O
1.85 nM		CC(=O)N[C@H](Cc1ccc2ccccc2c1)C(=O)N[C@H](Cc1ccc(Cl)cc1)C(=O)N[C@H](Cc1cccnc1)C(=O)N[C@@H](CO)C(=O)N[C@@H](Cc1ccc(NC(=O)[C@@H]2CC(=O)NC(=O)N2)cc1)C(=O)N(C)[C@H](Cc1ccc(NC(N)=O)cc1)C(=O)N[C@@H](CC(C)C)C(=O)N[C@@H](CCCCNC(C)C)C(=O)N1CCC[C@H]1C(=O)N[C@H](C)C(N)=O
1.72 nM		CC(=O)N[C@H](Cc1ccc2ccccc2c1)C(=O)N[C@H](Cc1ccc(Cl)cc1)C(=O)N[C@H](Cc1cccnc1)C(=O)N[C@@H](CO)C(=O)N[C@@H](Cc1ccc(NC(=O)[C@@H]2CC(=O)NC(=O)N2)cc1)C(=O)N[C@H](Cc1ccc(NC(N)=O)cc1)C(=O)N[C@@H](CC(C)C)C(=O)N[C@@H](CCCNC(C)C)C(=O)N1CCC[C@H]1C(=O)N[C@H](C)C(N)=O
1.64 nM		CC(=O)N[C@H](Cc1ccc2ccccc2c1)C(=O)N[C@H](Cc1ccc(Cl)cc1)C(=O)N[C@H](Cc1cccnc1)C(=O)N[C@@H](CO)C(=O)N[C@@H](Cc1ccc(NC(=O)[C@@H]2CC(=O)NC(=O)N2)cc1)C(=O)N[C@H](Cc1ccc(NC(N)=O)cc1)C(=O)N[C@@H](CC(C)C)C(=O)N[C@@H](CCCCNC(C)C)C(=O)N1CCC[C@H]1C(=O)N[C@H](C)C(N)=O [DEGARELIX] (Ac-[d2Nal][dPhe(4-Cl)][d3Pal]S[Phe(4-NH2)](Dihydroorotyl(S))[dPhe(4-NHCONH2)]L[Lys(iPr)]P[dA]-NH2)
10.6 nM		CC(=O)N[C@H](Cc1ccc2ccccc2c1)C(=O)N[C@H](Cc1ccc(Cl)cc1)C(=O)N[C@H](Cc1cccnc1)C(=O)N[C@@H](CO)C(=O)N[C@@H](Cc1ccc(NC(=O)[C@@H]2CC(=O)NC(=O)N2)cc1)C(=O)N[C@H](Cc1ccc(NC(N)=O)cc1)C(=O)N[C@@H](Cc1c[nH]cn1)C(=O)N[C@@H](CCCCNC(C)C)C(=O)N1CCC[C@H]1C(=O)N[C@H](C)C(N)=O
1.5 nM		CC(=O)N[C@H](Cc1ccc2ccccc2c1)C(=O)N[C@H](Cc1ccc(Cl)cc1)C(=O)N[C@H](Cc1cccnc1)C(=O)N[C@@H](CO)C(=O)N[C@@H](Cc1ccc(NC(=O)[C@@H]2CC(=O)NC(=O)N2)cc1)C(=O)N[C@H](Cc1ccc(NC(N)=O)cc1)C(=O)N[C@@H](CC(C)C)C(=O)N[C@@H](CCCCNC1CCCCC1)C(=O)N1CCC[C@H]1C(=O)N[C@H](C)C(N)=O
